Screening results: PubChem BioAssay, several laboratories
T cruzi inh – blocks replication of Trypanosoma cruzi. T. cruzi beta-gal in NIH3T3, luminescence, 90 h. inhibition, % (concentration not given with the values). hit rate 1.4% among 300,000;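 active = mean inhibition across valid replicates above about 55%, limit read from the data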;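 also: signal also drops with host cell toxicity which is not excluded here; 0% = plate median of DMSO wells and 100% = zero luminescence signal; higher percent means less beta-gal luminescence so fewer parasites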
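System: Mouse NIH/3T3 fibroblasts infected with β-gal-expressing T. cruzi Tulahuen C4 | Quantity: NIH/3T3 cells, 5,000 per well | Reagent: 5000 reporter trypomastigotes per well | Dosing: Compound pinned at 50 nL/well, DMSO | Schedule: 3 h host attachment, then at least 90 h co-culture | Detection: GalScreen luminescence, 60 min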
PolyA inhibitor – inhibitors of polyadenylation in S. cerevisiae. activity score, % at 12 µM. hit rate 0.02% among 300,000. S. cerevisiae SKY197-pL101 polyadenylation reporter, beta-gal luminescence; efflux-impaired pdr1/pdr3 knockout yeast; score 100 = 6 SD above DMSO;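 active = lowest replicate activity score at least 50, where 100 means six control SD above control mean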;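 also: yeast exposed to compound for 9 h at 30 °C; higher score means more reporter readthrough which indicates perturbed polyadenylation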
CHT inh – inhibits the human high affinity choline transporter; CHT-expressing cells, membrane potential dye, choline response; active compounds read low; B-score at 10 µM; hit rate 0.86% among 310,000; AID 488975;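 active = B-score over 3 SD under the library average, and starting fluorescence ratio not unusually high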;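 also: choline stimulus applied at its EC90 after an EC20 pre-addition; B-score computed on integrated fluorescence ratio after choline addition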
Target sequence (Q9GZV3 whole entry, looked up): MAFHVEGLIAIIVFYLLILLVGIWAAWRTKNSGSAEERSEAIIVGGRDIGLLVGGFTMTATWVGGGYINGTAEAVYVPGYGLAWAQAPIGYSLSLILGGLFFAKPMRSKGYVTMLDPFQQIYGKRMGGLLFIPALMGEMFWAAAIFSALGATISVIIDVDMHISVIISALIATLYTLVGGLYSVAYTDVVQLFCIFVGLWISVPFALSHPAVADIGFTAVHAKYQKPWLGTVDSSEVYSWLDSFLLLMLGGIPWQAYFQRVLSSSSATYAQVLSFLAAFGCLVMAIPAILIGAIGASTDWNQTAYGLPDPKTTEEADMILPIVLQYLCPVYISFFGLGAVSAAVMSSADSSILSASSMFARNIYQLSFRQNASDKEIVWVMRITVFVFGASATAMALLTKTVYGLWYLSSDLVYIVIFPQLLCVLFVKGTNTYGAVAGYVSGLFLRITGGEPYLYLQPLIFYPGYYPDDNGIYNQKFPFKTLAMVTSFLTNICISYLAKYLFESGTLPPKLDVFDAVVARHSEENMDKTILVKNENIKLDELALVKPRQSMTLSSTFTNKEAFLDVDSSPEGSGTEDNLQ
CHT allo act – allosterically activates the human high affinity choline transporter | CHT-expressing cells, membrane potential dye, choline EC20; active compounds read high; LV-AA mutant CHT in HEK293 cells | B-score at 10 µM | hit rate 0.49% among 310,000;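 active = initial fluorescence not abnormally high and integrated response B-score, plate-corrected, over 3 SD above library mean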
CHT act confirm – confirmation of human choline transporter (CHT) activators. AID 504833. CHT-expressing cells, membrane potential dye fluorescence (FDSS); % of choline EC20–EC90 response window; HEK293 expressing CHT LV-AA mutant; choline added at its EC20. shares compounds with CHT allo act. hit rate 91% among 2,500. activation, % at 10 µM;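 active = primary screen active, with duplicate mean activation above negative control mean plus 3 SD, cut at about 11% in these data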
HEK293 MP dye – CHT activator counter-screen hit in parental HEK293 cells | shares compounds with CHT allo act | membrane potential dye fluorescence (FDSS); measured after EC20 choline addition | ratio readout change at 10 µM, hits read low | hit rate 62% among 2,500 | AID 623908;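 active = duplicate-averaged ratio beyond 3 SD from buffer wells, up or down, though filed actives are nearly all decreases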
Active calls of the source: *; i = inactive; nt = no result shown. The list is not random: actives were taken first. Their share in the collection is about 2.6%.

SMILES	T cruzi inh	PolyA inhibitor	CHT inh	CHT allo act	CHT act confirm	HEK293 MP dye
COc1ccc(C)cc1Nc1n[n+](-c2ccccc2)c(-c2ccc(OC)c(OC)c2OC)s1	55*	-11	i	9.9*	15*	i
Cc1ccc(OCCCCCCN2CCNCC2)c(Br)c1	33	-67	i	i	nt	nt
COc1ccc(NCc2ccc(OC)c(OC)c2)cc1	-3	-1	i	i	nt	nt
CCc1cccc2c(C(=O)CN3C(=O)NC4(CCc5ccccc54)C3=O)c[nH]c12 (stereo not given)	32	10	i	i	nt	nt
CCC(C)(C)C1CCc2nc3ccccc3c(C(=O)OC(C)C(=O)Nc3c(C)n(C)n(-c4ccccc4)c3=O)c2C1 (stereo not given)	32	-3	i	11*	32*	i
COc1ccccc1C(CC(=O)Nc1ccc(Cl)cc1)c1ccc(OC(C)C)cc1 (stereo not given)	46	4	i	i	nt	nt
COc1ccc(Nc2nccc(N(C)C)c2C#N)cc1	-20	-7	i	i	50*	-42*
CC(=O)N1CCN(c2ccc(NCc3ccccc3)cc2)CC1	-4	9	i	i	nt	nt
Cc1cc2oc(=O)cc(CN3CCN(S(=O)(=O)c4ccc5c(c4)OCCO5)CC3)c2cc1C	35	-18	i	i	nt	nt
NS(=O)(=O)c1ccc(NC(=O)c2ccc3nccnc3c2)cc1	-4	4	i	7.5*	39*	-27*
COC(=O)CCCC1=CC2=C(c3ccccc3)C(=O)C(C)(OC(=O)C3CCCC3)C(=O)C2=CN1C1CC1 (stereo not given)	-4	-14	i	10*	0	i
CCn1cnc2cc(NCc3ccncc3)ccc21	-2	-3	i	i	49*	-38*
COc1ccc(-c2nc3c(-c4ccccc4)cnn3cc2C)cc1F	10	4	i	i	nt	nt
CCOc1ccccc1N(CC(=O)NCc1ccco1)C(=O)CCC(=O)Nc1nccs1	7	-15	i	i	nt	nt
Cc1ccc(-c2c[n+](Cc3ccc(Cl)c(Cl)c3)c3n2CCC3)cc1	49	8	i	7*	52*	-30*
CN(C)CCN=Cc1c(O)n(Cc2ccc3c(c2)OCO3)c(=O)c2ccccc12	46	-6	i	i	nt	nt
COc1ccccc1NC(=O)Cn1c(C)nc2c(sc(=S)n2Cc2ccco2)c1=O	28	-9	i	i	nt	nt
COC(=O)COc1ccc2c(c1)O/C(=C\c1cccc([N+](=O)[O-])c1)C2=O	4	3	i	i	nt	nt
CCCCN(CCO)c1ncnc2sc(-c3ccccc3)cc12	39	-13	i	i	nt	nt
c1cncc(Nc2nc(-c3ccncc3)cs2)c1	26	2	i	7.5*	46*	-49*
CCN1CCN(CCNC(=O)c2ccc(/C=C3/Sc4ccccc4N(Cc4cccc(Cl)c4)C3=O)cc2)CC1	61*	-18	i	i	17*	-28*
CCO[C@H]1OC(C(=O)NCc2nc3ccccc3[nH]2)=C[C@@H](C2CC2)[C@@H]1CCCO	-20	12	i	i	26*	i
CCOC(=O)Cn1c(C)cc(=O)c2cccc(C)c21	-15	-14	i	i	53*	-74*
O=c1oc2ccccc2c(N2CCC(c3ccccc3)CC2)c1[N+](=O)[O-]	-6	7	i	i	5	i
CCOC(=O)Cn1c2c(c(=N)c3c1CCC3)CCCC2	8	3	i	i	42*	-34*
SMILES	T cruzi inh	PolyA inhibitor	CHT inh	CHT allo act	CHT act confirm	HEK293 MP dye
CC1CCN(C(=O)COC(=O)CSc2ccc(C(N)=O)cc2[N+](=O)[O-])CC1	-6	-3	i	i	nt	nt
CCOc1ccc(NC(=O)CCCNC(=O)Cn2cnc3sc(C)c(C)c3c2=O)cc1	-5	9	i	i	nt	nt
O=C(Nc1ccccc1C(=O)N1CCCCC1)c1cc(F)c(F)cc1Cl	2	-6	i	i	nt	nt
Cc1cc(C)n2nc3nc4c(cc3c2n1)CCCC4	-4	-13	i	7*	41*	-47*
CCN(CC)CCn1c(=N)n(CC(O)COc2cccc(C)c2)c2ccccc21 (stereo not given)	50	16	i	6.4*	54*	i
O=C(CN1CCN(Cc2ccc(F)cc2Cl)CC1)NCc1ccccc1	11	-6	i	i	nt	nt
COc1cccc(CNC(=O)CN2c3cccc4cccc(c34)S2(=O)=O)c1	3	-5	i	i	nt	nt
Cn1cc([C@@H]2C[C@H]3CN(Cc4cccc(Cl)c4)C(=O)[C@]34CCCN24)c(-c2ccccc2)n1	13	6	i	i	19*	i
O=C(OCC(=O)N1CCCC1)c1ccc(S(=O)(=O)Nc2ccccc2)cc1	-19	-7	i	i	nt	nt
CCC(C)(C)n1nnnc1C(c1cccc(C#N)c1)N1CCN(c2cccc(C)c2C)CC1 (stereo not given)	-10	-3	i	i	26*	i
CC1CN(C2=Nc3cccc4cccc2c34)CC(C)O1 (stereo not given)	-9	5	i	i	58*	-56*
N#CCOc1ccccc1/C=N/n1nnnc1N	-10	-11	i	i	nt	nt
Cc1ccc(C(=O)OCn2ncc(Cl)c(Cl)c2=O)cc1	50	-68	i	i	nt	nt
O=C(Cc1cccs1)N(Cc1ccco1)C1(C(=O)NC2CCCC2)CCCCC1	18	-19	i	10*	41*	i
CCOC(=O)c1cc(-c2ccncc2)nc2c1c(C)nn2-c1ccccn1	-8	-3	i	7.7*	30*	-20*
O=[N+]([O-])/C(C(Cl)=C(Cl)Cl)=C(/NC1CC1)Sc1ccccc1	-8	-4	i	i	nt	nt
COCCNC(=O)CN(C(=O)CCC(=O)Nc1ccccn1)c1ccc(C)cc1C	-10	-1	i	i	nt	nt
Cc1ccccc1-n1nc(CSc2nc3ccccc3[nH]2)c(-c2ccccc2)c1N	11	6	i	i	35*	i
CCOC(=O)c1ncccc1NC(=O)CC(=O)Nc1cccnc1C(=O)OCC	-5	1	i	i	32*	-36*
C=CCn1c(O)c(N=NC(=O)OC(C)(C)C)c2ccccc21	13	-14	i	i	nt	nt
O=C(NNc1cc(N2CCCC2)nc(N2CCCC2)n1)c1ccc([N+](=O)[O-])cc1	26	-19	i	i	nt	nt
